“And” between values parts separate entries of the source, which are not always exact repeats. Identical values can stand only once.
Tested on: U2OS
Experiment: Multiplex assay against U2OS
Format: toxicity, cell-based
Conditions: human
How it was run: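 Phenotypes for tubulin, mitochondrial mass and membrane permeability are expressed as per cents of healthy-nucleus cells. Cells were stained live at seeding with Hoechst33342, BioTracker Green Microtubule Cytoskeleton Dye, MitoTracker Red and Annexin V Alexa Fluor 680, then imaged after compound addition on a CQ1 microscope at 37°C and 5% CO2. Machine-learning gating in CellPathfinder separated Hoechst high-intensity objects from normal cells, divided normal cells by nuclear state (healthy, pyknosed, fragmented) and divided pyknosed cells into mitotic or apoptotic.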

[1] = 12 h, 1 µM, compound concentration 1 uM
[2] = 12 h, 10 µM, compound concentration 10 uM
[3] = 24 h, 1 µM, compound concentration 1 uM
[4] = 24 h, 10 µM, compound concentration 10 uM
[5] = 48 h, 1 µM, compound concentration 1 uM
[6] = 48 h, 10 µM, compound concentration 10 uM

O=C1COc2nccc(-c3ccccc3F)c2CN1Cc1cc(C(F)(F)F)cc(C(F)(F)F)c1
Population Apoptotic (%) [1]: 52% and 77% | Population Fragmented Nuclei (%) [1]: 19% and 23% | Population Healthy Nuclei (%) [1]: 72% and 67% | Population Hoechst High Intensity Objects (%) [1]: 4% and 2% | Population Membrane Permeable-Phenotype (%) [1]: 6% and 15% | Population Mitochondria Different-Phenotype (%) [1]: 2% and 9% | Population Mitotic Cells (%) [1]: 47% and 22% | Population Normal (%) [1]: 95% and 97% | Population Pyknosed Nuclei (%) [1]: 8% | Population Tubulin-Different-Phenotype (%) [1]: 4% and 11% | Total Cell Count [1]: 252 and 108 | Population Apoptotic (%) [2]: 70% and 100% | Population Fragmented Nuclei (%) [2]: 36% and 16% | Population Healthy Nuclei (%) [2]: 47% and 76% | Population Hoechst High Intensity Objects (%) [2]: 3% and 5% | Population Membrane Permeable-Phenotype (%) [2]: 25% and 17% | Population Mitochondria Different-Phenotype (%) [2]: 27% and 23% | Population Normal (%) [2]: 96% and 94% | Population Pyknosed Nuclei (%) [2]: 16% and 7% | Population Tubulin-Different-Phenotype (%) [2]: 25% and 13% | Total Cell Count [2]: 200 and 112 | Population Apoptotic (%) [3]: 86% and 83% | Population Fragmented Nuclei (%) [3]: 17% and 18% | Population Healthy Nuclei (%) [3]: 74% and 76% | Population Hoechst High Intensity Objects (%) [3]: 3% and 4% | Population Membrane Permeable-Phenotype (%) [3]: 8% and 12% | Population Mitochondria Different-Phenotype (%) [3]: 3% and 7% | Population Mitotic Cells (%) [3]: 13% and 16% | Population Normal (%) [3]: 96% and 95% | Population Pyknosed Nuclei (%) [3]: 8% and 5% | Population Tubulin-Different-Phenotype (%) [3]: 3% and 5% | Total Cell Count [3]: 291 and 121 | Population Apoptotic (%) [4]: 58% and 100% | Population Fragmented Nuclei (%) [4]: 36% and 21% | Population Healthy Nuclei (%) [4]: 43% and 70% | Population Hoechst High Intensity Objects (%) [4]: 5% | Population Membrane Permeable-Phenotype (%) [4]: 21% and 13% | Population Mitochondria Different-Phenotype (%) [4]: 22% and 19% | Population Normal (%) [4]: 94% | Population Pyknosed Nuclei (%) [4]: 19% and 8% | Population Tubulin-Different-Phenotype (%) [4]: 17% and 7% | Total Cell Count [4]: 210 and 126 | Population Apoptotic (%) [5]: 84% and 76% | Population Fragmented Nuclei (%) [5]: 16% and 19% | Population Healthy Nuclei (%) [5]: 74% and 69% | Population Hoechst High Intensity Objects (%) [5]: 3% | Population Membrane Permeable-Phenotype (%) [5]: 5% and 8% | Population Mitochondria Different-Phenotype (%) [5]: 3% and 5% | Population Mitotic Cells (%) [5]: 15% and 23% | Population Normal (%) [5]: 96% | Population Pyknosed Nuclei (%) [5]: 9% and 10% | Population Tubulin-Different-Phenotype (%) [5]: 3% | Total Cell Count [5]: 425 and 166 | Population Apoptotic (%) [6]: 61% and 85% | Population Fragmented Nuclei (%) [6]: 35% and 25% | Population Healthy Nuclei (%) [6]: 46% and 60% | Population Hoechst High Intensity Objects (%) [6]: 4% | Population Membrane Permeable-Phenotype (%) [6]: 20% and 12% | Population Mitochondria Different-Phenotype (%) [6]: 17% and 12% | Population Mitotic Cells (%) [6]: 38% and 14% | Population Normal (%) [6]: 95% | Population Pyknosed Nuclei (%) [6]: 17% and 14% | Population Tubulin-Different-Phenotype (%) [6]: 11% and 3% | Total Cell Count [6]: 236 and 151

O=C1[C@H](Cc2ccc(O)cc2)N2C(=O)CCN(C(=O)NCc3ccccc3)[C@H]2CN1Cc1cccc2ccccc12
Population Apoptotic (%) [1]: 91% and 84% | Population Fragmented Nuclei (%) [1]: 13% and 21% | Population Healthy Nuclei (%) [1]: 74% and 66% | Population Hoechst High Intensity Objects (%) [1]: 4% and 0% | Population Membrane Permeable-Phenotype (%) [1]: 4% and 5% | Population Mitochondria Different-Phenotype (%) [1]: 1% and 8% | Population Mitotic Cells (%) [1]: 8% and 15% | Population Normal (%) [1]: 96% and 99% | Population Pyknosed Nuclei (%) [1]: 12% and 11% | Population Tubulin-Different-Phenotype (%) [1]: 1% and 4% | Total Cell Count [1]: 200 and 113 | Population Apoptotic (%) [2]: 60% and 72% | Population Fragmented Nuclei (%) [2]: 32% and 19% | Population Healthy Nuclei (%) [2]: 50% and 67% | Population Hoechst High Intensity Objects (%) [2]: 3% and 6% | Population Membrane Permeable-Phenotype (%) [2]: 55% and 38% | Population Mitochondria Different-Phenotype (%) [2]: 35% and 47% | Population Mitotic Cells (%) [2]: 40% and 27% | Population Normal (%) [2]: 96% and 93% | Population Pyknosed Nuclei (%) [2]: 17% and 13% | Population Tubulin-Different-Phenotype (%) [2]: 55% and 43% | Total Cell Count [2]: 207 and 88 | Population Apoptotic (%) [3]: 80% and 88% | Population Fragmented Nuclei (%) [3]: 13% and 14% | Population Healthy Nuclei (%) [3]: 73% and 71% | Population Hoechst High Intensity Objects (%) [3]: 2% and 1% | Population Membrane Permeable-Phenotype (%) [3]: 4% and 7% | Population Mitochondria Different-Phenotype (%) [3]: 1% and 5% | Population Mitotic Cells (%) [3]: 19% and 11% | Population Normal (%) [3]: 97% and 98% | Population Pyknosed Nuclei (%) [3]: 13% and 14% | Population Tubulin-Different-Phenotype (%) [3]: 2% and 4% | Total Cell Count [3]: 242 and 127 | Population Apoptotic (%) [4]: 65% and 85% | Population Fragmented Nuclei (%) [4]: 34% and 29% | Population Healthy Nuclei (%) [4]: 42% and 54% | Population Hoechst High Intensity Objects (%) [4]: 3% and 5% | Population Membrane Permeable-Phenotype (%) [4]: 25% and 36% | Population Mitochondria Different-Phenotype (%) [4]: 23% and 38% | Population Mitotic Cells (%) [4]: 34% and 14% | Population Normal (%) [4]: 96% and 94% | Population Pyknosed Nuclei (%) [4]: 22% and 16% | Population Tubulin-Different-Phenotype (%) [4]: 25% and 42% | Total Cell Count [4]: 214 and 91 | Population Apoptotic (%) [5]: 81% and 95% | Population Fragmented Nuclei (%) [5]: 15% and 16% | Population Healthy Nuclei (%) [5]: 73% and 67% | Population Hoechst High Intensity Objects (%) [5]: 3% and 5% | Population Membrane Permeable-Phenotype (%) [5]: 2% and 3% | Population Mitochondria Different-Phenotype (%) [5]: 2% and 0% | Population Normal (%) [5]: 96% and 94% | Population Pyknosed Nuclei (%) [5]: 11% and 15% | Population Tubulin-Different-Phenotype (%) [5]: 3% and 5% | Total Cell Count [5]: 326 and 168 | Population Apoptotic (%) [6]: 82% and 81% | Population Fragmented Nuclei (%) [6]: 37% and 33% | Population Healthy Nuclei (%) [6]: 43% and 46% | Population Hoechst High Intensity Objects (%) [6]: 5% and 4% | Population Membrane Permeable-Phenotype (%) [6]: 28% and 22% | Population Mitochondria Different-Phenotype (%) [6]: 16% and 20% | Population Mitotic Cells (%) [6]: 17% and 18% | Population Normal (%) [6]: 94% and 95% | Population Pyknosed Nuclei (%) [6]: 19% and 20% | Population Tubulin-Different-Phenotype (%) [6]: 19% and 18% | Total Cell Count [6]: 252 and 111

Reference: ChEMBL document CHEMBL5724801, “EUbOPEN Chemogenomics Library - Multiplex” (2024)
